A word on the inhibition: it is the change of the read-out against control, counted positive when it falls. A higher inhibition goes with a response far below the control. By IC50 is commonly meant the concentration that gives 50% inhibition. A high value points to a need for much substance.

These results are taken from ChEMBL document CHEMBL4368859, “Discovery of boron-containing compounds as Aβ aggregation inhibitors and antioxidants for the treatment of Alzheimer's disease” (Medchemcomm, 2018).

Calls of active or inactive are those of the source. No cut-off for these calls is given here.

A short description of experiment [1]: Antioxidant activity assessed as trolox equivalents of AAPH radical scavenging activity at 20 uL preincubated for 10 mins followed by AAPH addition measured every min for 120 mins by ORAC-FL assay. The class given is functional. In a few lines: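 Test compound diluted to 10 µM in 75 mM phosphate buffer (pH 7.4). It was pre-incubated with fluorescein (70 nM final) at 37 °C, then AAPH (40 mM solution) was added. Fluorescence (ex 485/em 520 nm) was read each minute for 120 min. […] Triplicates, at least three independent runs, mean ± SD.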

Experiment [2] deals with T1, Amyloid-beta precursor protein (Homo sapiens, UniProt P05067). In words: Inhibition of self-induced aggregation of amyloid beta (1 to 42) (unknown origin) at 20 uM after 48 hrs by thioflavin T-based fluorescence method relative to control. In a few lines: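 Aβ1-42 stock was in 1% ammonium hydroxide, diluted in 50 mM phosphate buffer (pH 7.4). Peptide (25 µM final) was incubated ± compound at 37 °C for 48 h, with peptide-free blanks. Samples were diluted in 50 mM glycine-NaOH (pH 8.0) with 5 µM ThT and read after 5 min (ex 450/em 485 nm). Inhibition = (1−IFi/IFc)×100 after background subtraction. At least three independent measurements, mean ± SD.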
T1 sequence (P05067 whole entry): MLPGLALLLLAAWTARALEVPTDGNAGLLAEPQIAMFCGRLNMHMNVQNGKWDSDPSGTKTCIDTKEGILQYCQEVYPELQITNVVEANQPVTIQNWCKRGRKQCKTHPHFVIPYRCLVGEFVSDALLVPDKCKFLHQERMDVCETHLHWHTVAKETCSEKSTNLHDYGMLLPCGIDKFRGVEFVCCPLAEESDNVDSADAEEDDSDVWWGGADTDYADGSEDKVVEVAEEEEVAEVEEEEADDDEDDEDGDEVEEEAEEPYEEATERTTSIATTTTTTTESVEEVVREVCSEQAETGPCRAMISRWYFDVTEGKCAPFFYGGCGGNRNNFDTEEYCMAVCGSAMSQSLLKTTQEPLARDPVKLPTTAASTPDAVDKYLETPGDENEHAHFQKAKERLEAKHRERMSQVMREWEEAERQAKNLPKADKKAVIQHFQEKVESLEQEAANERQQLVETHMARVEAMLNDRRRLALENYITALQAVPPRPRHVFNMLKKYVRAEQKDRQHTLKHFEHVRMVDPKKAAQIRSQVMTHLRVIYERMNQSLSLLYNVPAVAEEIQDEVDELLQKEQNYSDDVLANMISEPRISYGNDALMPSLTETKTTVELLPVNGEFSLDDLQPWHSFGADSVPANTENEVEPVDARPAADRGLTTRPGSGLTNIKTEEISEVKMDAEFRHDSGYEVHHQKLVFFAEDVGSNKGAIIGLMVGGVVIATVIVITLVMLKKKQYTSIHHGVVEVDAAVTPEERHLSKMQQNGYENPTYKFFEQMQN

For experiment [3], the target named is T1, Amyloid-beta precursor protein. The experiment in a line: Inhibition of self-induced aggregation of amyloid beta (1 to 42) (unknown origin) after 48 hrs by thioflavin T-based fluorescence method.
Experiment [4] shares this target. In words: Potency index, ratio of curcumin IC50 to test compound IC50 for self-induced aggregation of amyloid beta (1 to 42) (unknown origin).
A short description of experiment [5]: Metal chelating activity assessed as Fe3+-compound complex formation at 20 uM after 30 mins by UV-Vis spectrophotometric method.
Experiment [6] is described as follows: Metal chelating activity assessed as Zn2+-compound complex formation at 20 uM after 30 mins by UV-Vis spectrophotometric method. An outline of the steps: (§1)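 UV-Vis absorption spectra were recorded for compound (20 µM final) alone or with CuSO4, FeSO4 or ZnCl2 (40 µM final) after 30 min. Medium was 20% (v/v) ethanol/buffer (20 mM HEPES, 150 mM NaCl, pH 7.4), at room temperature.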

The nature of experiment [7]: Metal chelating activity assessed as Fe2+-compound complex formation by measuring shift in maximum absorption wavelength at 20 uM after 30 mins by UV-Vis spectrophotometric method. An outline of the steps:
as §1

The nature of experiment [8]: Metal chelating activity assessed as Cu2+-compound complex formation by measuring shift in maximum absorption wavelength at 20 uM after 30 mins by UV-Vis spectrophotometric method. An outline of the steps:
as §1

Take `CN(C)c1ccc2c3c(ccc2c1)OB(O)C(c1cc(O)cc(O)c1)=C3`: the Activity (umolequiv/umol) in experiment [1] came to 5.27. Also, in experiment [2], the inhibition stood at 32.4%.
The corresponding values for `OB1Oc2ccc3cc(O)ccc3c2C=C1c1ccc(O)cc1` are 3.94 and 12.3%.
Turning to `OB1Oc2ccc3cc(O)ccc3c2C=C1c1cc(O)cc(O)c1`, the Activity (umolequiv/umol) in experiment [1] was 5.87. This compound yielded a half-maximal inhibitory concentration (IC50) in experiment [3] of 8.9 µM. In experiment [2], the inhibition amounted to 70.3%.
Consider `OB1Oc2ccc3ccc(O)cc3c2C=C1c1ccc(O)cc1`, for which the Activity (umolequiv/umol) in experiment [1] was found to be 4.45. Besides, the inhibition in experiment [2] was 20.5%.
In the case of `OB1Oc2ccc(O)cc2C=C1c1ccc(O)c(O)c1`, in experiment [1], the Activity (umolequiv/umol) is 4.09. The IC50 in experiment [3] was determined as 17.5 µM. The inhibition in experiment [2] is 58.8%.
The corresponding values for `OB1Oc2ccc3ccc(O)cc3c2C=C1c1cc(O)cc(O)c1` are 5.34, 4.9 µM and 78.7%.
The corresponding values for `OB1Oc2ccc3ccccc3c2C=C1c1cc(O)cc(O)c1` are 3, 12.6 µM and 67.3%.
Turning to `COc1ccc(/C=C/c2cc(OC)cc(OC)c2)cc1`, the Activity (umolequiv/umol) in experiment [1] was determined as 0.21.
As for `CN(C)c1ccc2c3c(ccc2c1)OB(O)C(c1ccc(O)cc1)=C3`, the Activity (umolequiv/umol) in experiment [1] is 2.41. This compound yielded an inhibition in experiment [2] of 0%.
In the case of `OB1Oc2ccc3ccc(O)cc3c2C=C1c1ccc(O)c(O)c1`, the Activity (umolequiv/umol) in experiment [1] stood at 4.55. The IC50 in experiment [3] was found to be 3.4 µM. The Ratio IC50 in experiment [4] is 4. Besides, the result in experiment [5] and in experiment [6] was inactive. Moreover, in experiment [2], the inhibition was determined as 82.8%. Moreover, the Activity in experiment [7] is 350 nm; in experiment [8] it was 355 nm.
`OB1Oc2ccc3ccccc3c2C=C1c1ccc(O)c(O)c1`: the Activity (umolequiv/umol) in experiment [1] was 2.7. In experiment [2], this compound showed an inhibition of 43.7%.
On to `CN(C)c1ccc2c3c(ccc2c1)OB(O)C(c1ccc(O)c(O)c1)=C3`, for which the Activity (umolequiv/umol) in experiment [1] amounted to 4.88. The compound also registered an inhibition in experiment [2] of 49.5%.
On to `OB1Oc2ccc3ccccc3c2C=C1c1ccc(O)cc1`, for which the Activity (umolequiv/umol) in experiment [1] was determined as 2.06. Further, the inhibition in experiment [2] turned out to be 0%.
As to `OB1Oc2cc(O)ccc2C=C1c1cc(O)cc(O)c1`, the Activity (umolequiv/umol) in experiment [1] worked out at 4.84. In addition, inhibition in experiment [3] was half-maximal at 21.7 µM (IC50). This compound also showed an inhibition in experiment [2] of 50.2%.
`Oc1ccc(/C=C/c2cc(O)cc(O)c2)cc1`: the Activity (umolequiv/umol) in experiment [1] was found to be 5.33.
For the compound `OB1Oc2ccc3cc(O)ccc3c2C=C1c1ccc(O)c(O)c1`, the Activity (umolequiv/umol) in experiment [1] was determined as 4.05. In experiment [3], this compound returned a half-maximal inhibitory concentration (IC50) of 4.6 µM. In experiment [2], this compound registered an inhibition of 80.5%.
`COc1cc(/C=C/C(=O)O)ccc1O`: the Activity (umolequiv/umol) in experiment [1] amounted to 3.24.
